Assay results collected from several papers.
Protocols differ between the studies behind these lines.
Target: Aurora kinase C (AURKC, Homo sapiens, UniProt Q9UQB9)
Residues used in one study (Q9UQB9 1-309): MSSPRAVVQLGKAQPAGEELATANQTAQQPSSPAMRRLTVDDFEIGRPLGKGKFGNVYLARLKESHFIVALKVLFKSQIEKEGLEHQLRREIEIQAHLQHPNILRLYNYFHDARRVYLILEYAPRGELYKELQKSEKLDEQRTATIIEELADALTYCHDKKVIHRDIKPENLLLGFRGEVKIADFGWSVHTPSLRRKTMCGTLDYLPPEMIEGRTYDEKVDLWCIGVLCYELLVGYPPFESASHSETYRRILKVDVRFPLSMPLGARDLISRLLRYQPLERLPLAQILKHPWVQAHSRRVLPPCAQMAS

SMILES | test | conditions | endpoint | value
C[C@]1(O)CCCN(c2nc(Nc3ccc(S(=O)(=O)N[C@H]4CC[C@H](CN5CCN(c6ccc(C7CCC(=O)NC7=O)cc6F)CC5)CC4)cc3F)ncc2C(F)(F)F)C1 (stereo partly shown) | binding, competition with immobilised ligand | 1 µM | remaining binding | 97%
CO[C@@H]1[C@H](N(C)C(=O)c2ccccc2)C[C@H]2O[C@]1(C)n1c3ccccc3c3c4c(c5c6ccccc6n2c5c31)C(=O)NC4 | enzyme activity, inhibitor | 1 µM | inhibition | 99%
CNS(=O)(=O)c1ccc(Nc2ncc(C(F)(F)F)c(N3CCC[C@](C)(O)C3)n2)c(C)c1 | binding, competition with immobilised ligand | 1 µM | remaining binding | 37%
COc1ccc2oc(-c3ccc4nc(N)oc4c3)c/c(=N\c3ccccc3NC(=O)CCN)c2c1 | binding | 1 µM | remaining binding | 106%
CC(C)S(=O)(=O)c1ccc2nccc(Nc3ccc4sc(C5CCCC5)nc4c3)c2c1 | enzyme activity, inhibitor | 1 µM | activity vs control | 101%
Cc1ccc(NC(=O)c2ccnc(C(F)(F)F)c2)cc1-c1cc(OCCO)nc(N2CCOCC2)c1 | binding, competition with immobilised ligand | 1 µM | remaining binding | 83%
C1=C/COCc2cc(ccc2OCCN2CCCC2)Nc2nccc(n2)-c2cccc(c2)COC/1 | binding | 0.1 µM | remaining binding | 96%
CC#CC(=O)N1CCC[C@H]1c1nc(-c2ccc(C(=O)Nc3ccccn3)cc2)c2c(N)nccn12 | enzyme activity, inhibitor | 1 µM | inhibition | 18%
COc1ccc2[nH]c3c4[nH]c5ccc(OC)cc5c4c4c(c3c2c1)C(=O)NC4=O | binding, competition with immobilised ligand | 1 µM | remaining binding | 17%
CCCCC(=O)Nc1ccc(-c2ccc3ncn(CCC)c(=O)c3c2)cn1 | binding, competition with immobilised ligand | 0.5 µM | remaining binding | 83%
